The record followed here is ChEMBL document CHEMBL3259621, “Novel merosesquiterpene exerts a potent antitumor activity against breast cancer cells in vitro and in vivo” (Eur J Med Chem, 2014).

Data set [1] is described as follows: Therapeutic index, ratio of IC50 for human CCD-18Co cells to IC50 for human T84 cells. Format: cell-based, T84; CCD-18Co. To be noted: CCD-18Co cells versus T84 cells, read-out: Ratio IC50.
Data set [2] can be described thus: Therapeutic index, ratio of IC50 for human MCF10A cells to IC50 for human MCF7 cells. The class given is cell-based, MCF-10A. To be noted: MCF10A cells versus MCF7 cells, read-out: Ratio IC50.
Data set [3] in a line: Cytotoxicity against human CCD-18Co cells after 3 days by SRB assay. Format: cell-based. To be noted: 72 h. Summed up:
(§1)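 Cells seeded at 5 × 10³ cells/cm² in quadruplicate and, after 24 h, treated with increasing concentrations for 3 days. Compounds diluted from DMSO stock, final DMSO <0.1% v/v. Cells were fixed with cold 10% TCA, stained with 0.4% sulforhodamine B in 1% acetic acid, and dye solubilised in 10 mM Tris-base pH 10.5. OD read at 492 nm. IC50 obtained by linear interpolation on a semi-log dose-response curve.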
In general terms: Sulforhodamine B stains cellular protein and so reports cell mass.

Data set [4] can be described thus: Cytotoxicity against human MCF10A cells after 3 days by SRB assay. Format: cell-based. To be noted: MCF-10A, 72 h. In outline:
as §1

Data set [5] can be described thus: Cytotoxicity against mouse E0771 cells after 3 days by SRB assay. The class given is functional, cell-based. To be noted: E0771, 72 h. In outline: as §1
Data set [6] in a line: Therapeutic index, ratio of IC50 for human MCF10A cells to IC50 for mouse E0771 cells. The class given is cell-based, MCF-10A. To be noted: MCF10A cells versus E0771 cells, read-out: Ratio IC50.
Data set [7] relates to SW480. Put plainly: Cytotoxicity against human SW480 cells after 3 days by SRB assay. To be noted: SW480, 72 h. The class given is functional, cell-based. Summed up: as §1
A short description of data set [8]: Therapeutic index, ratio of IC50 for human CCD-18Co cells to IC50 for human SW480 cells. Format: cell-based. To be noted: CCD-18Co cells versus SW480 cells, read-out: Ratio IC50.
Data set [9] concerns MDA-MB-231. Description: Cytotoxicity against human MDA-MB-231 cells after 3 days by SRB assay. Format: functional, cell-based. Particulars: MDA-MB-231, 72 h. In outline:
as §1

In data set [10] the test system is HT-29. Put plainly: Cytotoxicity against human HT-29 cells after 3 days by SRB assay. The class given is functional, cell-based. To be noted: HT-29, 72 h. In outline: as §1
A short description of data set [11]: Therapeutic index, ratio of IC50 for human CCD-18Co cells to IC50 for human HT-29 cells. Particulars: CCD-18Co cells versus HT-29 cells, read-out: Ratio IC50. The class given is cell-based.
For data set [12], the system named is RKO. Description: Cytotoxicity against human RKO cells after 3 days by SRB assay. To be noted: 72 h. The class given is functional, cell-based. In outline: as §1
Data set [13] can be described thus: Therapeutic index, ratio of IC50 for human MCF10A cells to IC50 for human MDA-MB-231 cells. Format: cell-based, MCF-10A. Particulars: MCF10A cells versus MDA-MB-231 cells, read-out: Ratio IC50.
Data set [14] can be described thus: Therapeutic index, ratio of IC50 for human CCD-18Co cells to IC50 for human RKO cells. Format: cell-based. To be noted: CCD-18Co cells versus RKO cells, read-out: Ratio IC50.
Data set [15] is described as follows: Therapeutic index, ratio of IC50 for human MCF10A cells to IC50 for human T47D cells. Format: cell-based, MCF-10A. To be noted: MCF10A cells versus T47D cells, read-out: Ratio IC50.
For data set [16], the system named is MCF7. Description: Cytotoxicity against human MCF7 cells after 3 days by SRB assay. Format: functional, cell-based. Particulars: MCF7, 72 h. In outline:
(§2)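 Cells seeded in quadruplicate at 5 × 10³ cells/cm². Compound added at 24 h over increasing concentrations for 3 days. Cells fixed with cold 10% TCA, stained with 0.4% sulforhodamine B in 1% acetic acid, dye solubilized in 10 mM Tris pH 10.5, OD read at 492 nm. IC50 taken by linear interpolation of the semi-log dose-response curve. DMSO below 0.1% final.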

Data set [17] deals with T47D. Put plainly: Cytotoxicity against human T47D cells after 3 days by SRB assay. To be noted: 72 h. Format: functional, cell-based. In outline: as §1
For data set [18], the system named is T84. Description: Cytotoxicity against human T84 cells after 3 days by SRB assay. The class given is functional, cell-based. To be noted: T84, 72 h. In outline:
as §2

Data set [19] deals with A549. Put plainly: Cytotoxicity against human A549 cells after 3 days by SRB assay. Format: functional, cell-based. To be noted: A549, 72 h. Summed up:
as §2

The structures appear in SMILES notation.

For the compound `O=c1[nH]cc(F)c(=O)[nH]1` [FLUOROURACIL], the selectivity ratio is 2.76 in [1]; 2.82 in [2]; 28.8 in [6]; 2.51 in data set [8]; 3.6 in [11]; 0.44 in data set [13]. Further, the selectivity ratio in [14] was 2.11; in data set [15], 0.76. For the same compound, the IC50 (usually the concentration at which inhibition is half-maximal) was 9.26 µM in data set [3]; 8.06 µM in data set [4]; 0.28 µM in [5]; 3.69 µM in data set [7]; 18.1 µM in data set [9]; 2.58 µM in data set [10]. Besides, the IC50 in [12] came to 4.39 µM; in data set [16], 2.86 µM; in data set [17], 10.6 µM.

In the case of `C=C1CC[C@@H]2[C@](C)(CCC[C@]2(C)C(=O)OC)[C@H]1Cc1c(C)ccc(C(=O)OC)c1C(=O)OC`, the IC50 in data set [18] stood at 25 µM; in [19], 19.9 µM; in data set [16], 33 µM.

Regarding `C=C1CC[C@@H]2[C@](C)(CCC[C@]2(C)C(=O)OC)[C@H]1Cc1c(C)ccc2c1C(=O)C(OC)=CC2=O`, the half-inhibitory concentration (IC50) worked out at 16.7 µM in data set [18], 17.5 µM in data set [19] and 16 µM in data set [16].

With `C=C1CC[C@@H]2[C@](C)(CCC[C@]2(C)C(=O)OC)[C@H]1Cc1c(C)cccc1C#N`, the half-maximal inhibitory concentration (IC50) in [18] came to 23.7 µM; in data set [19], 20.2 µM; in [16] it was 39.6 µM.

With `C=C1CC[C@@H]2[C@](C)(CCC[C@]2(C)C(=O)OC)[C@H]1Cc1c(C)ccc2c1C(=O)C(O)=CC2=O`, the results for the IC50 in data set [18], in data set [19] and in data set [16] were 30 µM, 41.2 µM and 38.4 µM, respectively.

Turning to `C=C1CC[C@@H]2[C@](C)(CCC[C@]2(C)C(=O)OC)[C@H]1Cc1c(C)cccc1C(=O)OC`, the IC50 came to 29 µM in data set [18], 28.1 µM in data set [19] and 40.4 µM in [16].

Turning to `C=C1CC[C@@H]2[C@](C)(CCC[C@]2(C)C(=O)OC)[C@H]1Cc1c(C)ccc(C(=O)OC)c1O`, the IC50 in data set [18] worked out at 40 µM; in data set [19], 27 µM; in [16], 45.1 µM.
